Data as given in ChEMBL document CHEMBL1145518, “Potent immune-modulating and anticancer effects of NKT cell stimulatory glycolipids” (2007).
Active and inactive are the calls of the source. No cut-off for these calls is given here.

What was measured:
Mus musculus [1] = experiment: Activation of dendritic cells in BALB/c mouse at 2 ug, iv after 72 hrs by flow cytometry; assay type: functional, organism-based
How it was run: (§1)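 BALB/c mice (n = 4/group) were given 100 μl of glycolipid at 20 μg/ml in saline i.v., or 100 μl of 1% DMSO. Spleens were harvested after 72 h and splenocyte subsets counted by flow cytometry: mature DCs as CD11c+/CD80+/CD86+, activated NK as U5A2-13Ag+/CD3−/CD69+, activated NKT as U5A2-13Ag+/CD3+/CD69+. Assays were run in duplicate, mean ± SD.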

[2] = Induction of IL4 secretion in human CD161+ CD3+ NKT cells at 10 ug/ml after 18 hrs relative to basal level; assay type: functional
How it was run: (§2)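 Human Vα24i NKT cell lines were expanded for 10 days on irradiated (3,000 rad) autologous immature DCs with 10 units/ml IL-2. The cells (1 × 10^5) were cocultured with 5 × 10^4 irradiated immature CD14+ DCs plus glycolipid at 10 μg/ml. Supernatants were collected at 18 h and read on a 22-plex Luminex bead panel. Triplicates, mean ± SD.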

Mus musculus [3] = experiment: Induction of MIPbeta secretion in BALB/c mouse serum at 2 ug, iv after 2 hrs relative to control; assay type: functional
How it was run: (§3)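 BALB/c mice received an i.v. injection of 100 μl of glycolipid diluted to 20 μg/ml in saline from DMSO stock, with 1% DMSO as vehicle. Serum cytokines/chemokines were measured at 2 and 18 h after injection.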

Mus musculus [4] = experiment: Induction of IL10 secretion in BALB/c mouse serum at 2 ug, iv after 18 hrs relative to control; assay type: functional; how it was run: as §3
[5] = Induction of IFN-gamma secretion in human CD161+ CD3+ NKT cells at 10 ug/ml after 18 hrs relative to basal level; assay type: functional; how it was run: as §2
[6] = Induction of IL12p70 secretion in human CD161+ CD3+ NKT cells at 10 ug/ml after 18 hrs relative to basal level; assay type: functional; how it was run: as §2
[7] = Induction of IL12p40 secretion in human CD161+ CD3+ NKT cells at 10 ug/ml after 18 hrs relative to basal level; assay type: functional; how it was run: as §2
Mus musculus [8] = experiment: Induction of IL12p40 secretion in BALB/c mouse serum at 2 ug, iv after 18 hrs relative to control; assay type: functional; how it was run: as §3
Mus musculus [9] = experiment: Induction of RANTES secretion in BALB/c mouse serum at 2 ug, iv after 2 hrs relative to control; assay type: functional; how it was run: as §3
[10] = Induction of IL6 secretion in human CD161+ CD3+ NKT cells at 10 ug/ml after 18 hrs relative to basal level; assay type: functional; how it was run: as §2
[11] = Induction of IL13 secretion in human CD161+ CD3+ NKT cells at 10 ug/ml after 18 hrs relative to basal level; assay type: functional; how it was run: as §2
NKT = experiment: Stimulation of cell expansion of human invariant CD161+/ Valpha24+/ CD56+/ CD3+ NKT cells by flow cytometry method; assay type: functional, cell-based
How it was run: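 CD56+ NK/NKT mixtures (2 × 10^6) were isolated from human leukopaks with anti-CD56 microbeads. They were cocultured with 4 × 10^5 autologous immature CD14+ DCs pulsed with glycolipid at 3 μg/ml, or with 0.3% DMSO, on day 2 for 18 h. Suspension cells were then transferred and kept in 100 units/ml IL-2 with fresh medium every 3 days. On day 9, CD161+/Vα24TCR+ cells were gated by flow cytometry and total Vα24i NKT cells counted. Triplicates, mean ± SD.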

Mus musculus [12] = experiment: Induction of IL2 secretion in BALB/c mouse serum at 2 ug, iv after 2 hrs relative to control; assay type: functional; how it was run: as §3
[13] = Induction of MCP1 secretion in human CD161+ CD3+ NKT cells at 10 ug/ml after 18 hrs relative to basal level; assay type: functional; how it was run: as §2
Mus musculus [14] = experiment: Induction of IL12p70 secretion in BALB/c mouse serum at 2 ug, iv after 18 hrs relative to control; assay type: functional; how it was run: as §3
Mus musculus [15] = experiment: Induction of GM-CSF secretion in BALB/c mouse serum at 2 ug, iv after 2 hrs relative to control; assay type: functional; how it was run: as §3
[16] = Induction of MIPalpha secretion in human CD161+ CD3+ NKT cells at 10 ug/ml after 18 hrs relative to basal level; assay type: functional; how it was run: as §2
[17] = Induction of IL3 secretion in human CD161+ CD3+ NKT cells at 10 ug/ml after 18 hrs relative to basal level; assay type: functional; how it was run: as §2
Mus musculus [18] = experiment: Induction of IFN-gamma secretion in BALB/c mouse serum at 2 ug, iv after 18 hrs relative to control; assay type: functional; how it was run: as §3
Mus musculus [19] = experiment: Activation of natural killer cells in BALB/c mouse at 2 ug, iv after 72 hrs by flow cytometry; assay type: functional, organism-based; how it was run: as §1
Mus musculus [20] = experiment: Induction of TNFalpha secretion in BALB/c mouse serum at 2 ug, iv after 18 hrs relative to control; assay type: functional; how it was run: as §3
[21] = Induction of GM-CSF secretion in human CD161+ CD3+ NKT cells at 10 ug/ml after 18 hrs relative to basal level; assay type: functional; how it was run: as §2
Mus musculus [22] = experiment: Induction of MCP1 secretion in BALB/c mouse serum at 2 ug, iv after 2 hrs relative to control; assay type: functional; how it was run: as §3
[23] = Induction of IL8 secretion in human CD161+ CD3+ NKT cells at 10 ug/ml after 18 hrs relative to basal level; assay type: functional; how it was run: as §2
[24] = Induction of TNFalpha secretion in human CD161+ CD3+ NKT cells at 10 ug/ml after 18 hrs relative to basal level; assay type: functional; how it was run: as §2
Mus musculus [25] = experiment: Induction of IL13 secretion in BALB/c mouse serum at 2 ug, iv after 2 hrs relative to control; assay type: functional; how it was run: as §3
[26] = Induction of IL10 secretion in human CD161+ CD3+ NKT cells at 10 ug/ml after 18 hrs relative to basal level; assay type: functional; how it was run: as §2
Mus musculus [27] = experiment: Activation of NKT cells in BALB/c mouse at 2 ug, iv after 72 hrs by flow cytometry; assay type: functional, organism-based; how it was run: as §1
Mus musculus [28] = experiment: Induction of IL6 secretion in BALB/c mouse serum at 2 ug, iv after 2 hrs relative to control; assay type: functional; how it was run: as §3
[29] = Induction of RANTES secretion in human CD161+ CD3+ NKT cells at 10 ug/ml after 18 hrs relative to basal level; assay type: functional; how it was run: as §2
Mus musculus [30] = experiment: Induction of KC secretion in BALB/c mouse serum at 2 ug, iv after 2 hrs relative to control; assay type: functional; how it was run: as §3
[31] = Induction of IL15 secretion in human CD161+ CD3+ NKT cells at 10 ug/ml after 18 hrs relative to basal level; assay type: functional; how it was run: as §2
Mus musculus [32] = experiment: Induction of IL3 secretion in BALB/c mouse serum at 2 ug, iv after 2 hrs relative to control; assay type: functional; how it was run: as §3
[33] = Induction of IL2 secretion in human CD161+ CD3+ NKT cells at 10 ug/ml after 18 hrs relative to basal level; assay type: functional; how it was run: as §2
Mus musculus [34] = experiment: Induction of IL1-beta secretion in BALB/c mouse serum at 2 ug, iv after 18 hrs relative to control; assay type: functional; how it was run: as §3
Mus musculus [35] = experiment: Induction of IL4 secretion in BALB/c mouse serum at 2 ug, iv after 2 hrs relative to control; assay type: functional; how it was run: as §3
Mus musculus [36] = experiment: Activation of B cells in BALB/c mouse at 2 ug, iv after 72 hrs by flow cytometry; assay type: functional, organism-based
TC1 = experiment: Antitumor activity in TC1 cells xenografted C57BL/6 mouse assessed as suppression of tumor growth at 2 ug, iv; assay type: functional, cell-based
How it was run: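 C57BL/6 mice (n = 5/group) were inoculated i.v. with TC-1 lung cancer cells. They were then treated i.v. with 2 μg glycolipid per mouse, or 100 μl of 1% DMSO, twice weekly for 4 weeks. Kaplan–Meier survival and body weight were followed, with tumor-free mice as an additional control.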

4T1 = experiment: Antitumor activity in mouse 4T1 cells xenografted BALB/c mouse assessed as suppression of tumor growth at 2 ug, iv; assay type: functional, cell-based
How it was run: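 BALB/c mice (n = 6) were inoculated s.c. with 4T1 breast cancer cells. From day 3 they were treated i.v. with glycolipid or vehicle twice weekly for 4 weeks. Tumor volume was recorded every 3 days for 1 month, and survival was monitored up to 54 days.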

Compound | Activity (Mus musculus [1]) | Activity [2] | Activity [5] | Activity [6] | Activity [7] | Activity [10] | Activity [11] | Activity (NKT) | Activity [13] | Activity [16] | Activity [17] | Activity (Mus musculus [19]) | Activity [21] | Activity [23] | Activity [24] | Activity [26] | Activity (Mus musculus [27]) | Activity [29] | Activity [31] | Activity [33] | other results
CCCCCCCCCCCCCCCCCCCCCCCCCC(=O)N[C@@H](CO[C@H]1O[C@H](CO)[C@H](O)[C@H](OS(=O)(=O)[O-])[C@H]1O)[C@H](O)[C@H](O)CCCCCCCCCCCCCC.[Na+] | Active | 2.7 | 3.3 | 2.8 | 2 | 2.7 | 1.6 | Active | 1.4 | 3.4 | 3.3 | Active | 6.6 | 2.2 | 8.4 | 2.5 | Active | 1.6 | 2.3 | 2.4 | Activity (Mus musculus [3]): 2.5; Activity (Mus musculus [4]): 2.4; Activity (Mus musculus [8]): 2.1; Activity (Mus musculus [9]): 1.6; Activity (Mus musculus [12]): 22; Activity (Mus musculus [14]): 1.4; Activity (Mus musculus [15]): 7.3; Activity (Mus musculus [18]): 160.8; Activity (Mus musculus [20]): 36.3; Activity (Mus musculus [22]): 14.8; Activity (Mus musculus [25]): 2.4; Activity (Mus musculus [28]): 2.2; Activity (Mus musculus [30]): 16.4; Activity (Mus musculus [32]): 1.8; Activity (Mus musculus [34]): 3.2; Activity (Mus musculus [35]): 42.9; Activity (Mus musculus [36]): Active
CCCCCCCCCCCCCCCCCCCCCCCCCC(=O)N[C@@H](CO[C@H]1O[C@H](CO)[C@H](O)[C@H](O)[C@H]1O)[C@H](O)[C@H](O)CCCCc1ccccc1 | Active | 2.8 | 3.9 | 2.1 | 1.8 | 1.9 | 1.8 | Active | 1.8 | 3.5 | 2.6 | Active | 5.8 | 2.3 | 3.4 | 2 | Active | 2 | 2.3 | 1.9 | Activity (TC1): Active; Activity (4T1): Active
